TRPC4 PAM: allosterically enhances the mouse TRPC4 cation channel; HEK293 TRPC4beta/mu-opioid, DAMGO EC20, Fluo-4 Ca2+ flux; active compounds read high; B-score at 10 µM; 310,000 tested, 0.42% active; AID 2227;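 active means B-score of calcium response area above 5 SD of library B-scores, with initial fluorescence ratio within 5 SD of library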;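 further: B-score of integrated fluorescence ratio over time as area under calcium response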
TRPC4 inh: TRPC4 (mouse) channel inhibition; AID 2247; Q9QUQ5; B-score at 10 µM; 300,000 tested, 0.39% active; HEK293 TRPC4beta/mu-opioid, DAMGO-evoked Fluo4 calcium flux; active compounds read low;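 active means B-score over 3 SD under the library average, no early fluorescence shift, positive overall ratio signal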
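Signal: kinetic Fluo4 fluorescence imaging of calcium influx. Material: stable TRPC4beta/mu-opioid receptor HEK293 cells. Probe or stimulus: DAMGO in two steps, submaximal then maximal.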
TRPC6 inh: blocks the mouse TRPC6 cation channel; HEK293-TRPC6, membrane potential dye, ACh-evoked depolarization; active compounds read low; B-score at 10 µM; 310,000 tested, 1.1% active; AID 2553;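 active means B-score under library mean minus 3 SD, initial fluorescence not abnormally high, positive integrated signal ratio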;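 further: B-score derived from integrated fluorescence ratio over the kinetic read; more negative B-score means stronger inhibition of depolarization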
Target sequence (Q61143 whole entry, looked up): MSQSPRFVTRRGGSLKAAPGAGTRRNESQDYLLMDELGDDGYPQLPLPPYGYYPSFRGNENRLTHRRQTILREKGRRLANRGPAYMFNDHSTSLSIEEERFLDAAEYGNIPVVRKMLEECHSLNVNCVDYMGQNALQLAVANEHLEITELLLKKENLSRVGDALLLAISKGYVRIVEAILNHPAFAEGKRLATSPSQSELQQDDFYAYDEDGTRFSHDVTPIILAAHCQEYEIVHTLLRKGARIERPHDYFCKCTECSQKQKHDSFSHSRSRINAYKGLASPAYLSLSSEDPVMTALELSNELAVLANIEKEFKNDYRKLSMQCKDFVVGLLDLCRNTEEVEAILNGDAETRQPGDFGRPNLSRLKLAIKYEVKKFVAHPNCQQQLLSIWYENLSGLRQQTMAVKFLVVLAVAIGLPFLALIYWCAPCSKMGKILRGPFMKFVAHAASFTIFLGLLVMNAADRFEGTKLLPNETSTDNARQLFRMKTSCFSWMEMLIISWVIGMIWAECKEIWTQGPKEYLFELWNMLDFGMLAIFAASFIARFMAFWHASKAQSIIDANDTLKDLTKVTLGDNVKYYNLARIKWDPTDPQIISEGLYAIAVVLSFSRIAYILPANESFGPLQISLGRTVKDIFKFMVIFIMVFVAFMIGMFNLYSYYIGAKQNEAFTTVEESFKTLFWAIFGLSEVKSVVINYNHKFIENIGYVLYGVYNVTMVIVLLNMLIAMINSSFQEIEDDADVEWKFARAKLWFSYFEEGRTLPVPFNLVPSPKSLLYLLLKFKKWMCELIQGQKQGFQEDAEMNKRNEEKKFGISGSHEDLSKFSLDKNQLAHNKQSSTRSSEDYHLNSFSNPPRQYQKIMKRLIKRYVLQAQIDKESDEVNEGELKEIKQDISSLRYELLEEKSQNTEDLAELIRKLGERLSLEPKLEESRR
TRPC6 activator: mouse TRPC6 channel activation. B-score at 10 µM. 310,000 tested, 0.13% active. HEK293-TRPC6 membrane potential dye fluorescence; active compounds read high;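 active means B-score of the integrated fluorescence ratio above library mean plus 3 SD, and starting fluorescence ratio within library mean plus 5 SD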;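 further: higher score means more depolarization so channel activation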
TRPC4 act: opens the mouse TRPC4 cation channel. B-score at 10 µM. 310,000 tested, 0.49% active. AID 2237. HEK293 TRPC4beta/mu-opioid, Fluo4 calcium fluorescence; active compounds read high;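 active means B-score above 5 SD of library B-scores, and initial fluorescence ratio not above library mean plus 5 SD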;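 further: positive B-score marks a calcium rise read as TRPC4 activation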
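Technique: kinetic Fluo4 calcium fluorescence; Test system: TRPC4beta and mu-opioid receptor HEK293 stable cells; Measure: B-scored integrated calcium fluorescence ratio; Benchmarks: low control buffer alone, high control maximal DAMGO; Schedule: 45 min room-temperature Fluo4 loading, 110 s read.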
TRPC4 spec 2: second check of whether TRPC6 inhibitors also affect mouse TRPC4. HEK293 TRPC4/MOR, membrane potential dye fluorescence; channel activated by saturating DAMGO dose. 920 tested, 42% active. shares compounds with TRPC6 inh. inhibition, % at 10 µM;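 active means compounds whose fluorescence signal differed from control wells by over 3 SD, either direction, in both duplicate plates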
TRPC4 spec: selectivity of TRPC6 inhibitors: effect on mouse TRPC4 | 920 tested, 61% active | AID 2777 | HEK293 TRPC4/mu-opioid, membrane potential fluorescence | shares compounds with TRPC6 inh | activity change, negative = inhibition, % at 10 µM;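 active means rise or fall in signal beyond 3 SD of buffer-only wells in both replicate plates, either sign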;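 further: integrated kinetic ratio of fluorescence range over baseline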
HEK293 MPD ctr 2-1: second check of TRPC6 inhibitor effects in parental HEK293 cells; shares compounds with TRPC6 inh; parental HEK293 membrane potential dye fluorescence; maximal acetylcholine challenge after compound addition; signal change vs control, % at 10 µM; 920 tested, 31% active; AID 2779;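 active means membrane potential signal moving either way by over 3 SD of the maximum-effect control, in both duplicate plates, meaning non-specific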
HEK293 MPD ctr-1: checks TRPC6 inhibitor effects in parental HEK293 cells; shares compounds with TRPC6 inh; parental HEK293 membrane potential dye fluorescence; membrane potential signal change, % at 10 µM; 920 tested, 60% active;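 active means membrane potential signal shifting up or down by more than 3 SD of buffer-only wells, on both duplicate plates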
HEK293 MPD ctr-2: counter-screen for TRPC6 modulators: effect in parental HEK293 cells | shares compounds with TRPC6 inh | membrane potential signal change, % at 10 µM | membrane potential dye fluorescence | 2,400 tested, 51% active;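 active means membrane potential signal moves up or down beyond 5 SD from buffer-only wells, on both duplicate plates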
HEK293 MPD ctr 2-2: second counter-screen for TRPC6 modulators: effect in parental HEK293 cells | membrane potential dye fluorescence; after compound, maximal acetylcholine stimulation | shares compounds with TRPC6 inh | AID 488926 | 2,400 tested, 14% active | inhibition, % at 10 µM;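 active means membrane potential signal drops by more than 5 SD from the mean control signal, in both duplicate plates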;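 further: plate controls were acetylcholine ECmax control wells for no effect and buffer only wells for full effect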
TRPC4/MOR mod: selectivity of TRPC6 modulators against mouse TRPC4; shares compounds with TRPC6 inh; HEK293 TRPC4/mu-opioid, membrane potential fluorescence; percent change from control (negative = decrease, positive = increase), % at 10 µM; 2,400 tested, 69% active; AID 488927;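 active means membrane potential signal moved up or down beyond 5 SD of buffer control wells, in both duplicate plates, actives on both sides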;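 further: plate controls were assay buffer wells for no effect and DAMGO maximal-effect wells for full effect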
TRPC4 ctr inh 2: mouse TRPC4 off-target activity of TRPC6 modulators, second screen; shares compounds with TRPC6 inh; HEK293 TRPC4/mu-opioid, membrane potential dye fluorescence; stimulated with maximal-effect DAMGO; inhibition, % at 10 µM; 2,400 tested, 55% active; AID 488928;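 active means drop in membrane potential signal beyond 5 SD of the control wells in both duplicate plates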;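 further: TRPC4 counter screen for TRPC6 hits run under conditions tuned for TRPC6 not TRPC4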
TRPC6 block conf: mouse TRPC6 inhibitor confirmation. HEK293-TRPC6, membrane potential dye, ACh-evoked depolarization. shares compounds with TRPC6 inh. 3,300 tested, 43% active. inhibition, % at 10 µM;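 active means fluorescence ratio falls more than 5 SD below the full-stimulation control mean, in both duplicate runs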;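 further: integrated fluorescence ratio of peak minus minimum over baseline after agonist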
TRPC6 act conf: confirmation of mouse TRPC6 activators. shares compounds with TRPC6 inh. HEK293-TRPC6 membrane potential dye fluorescence, FDSS. activation, % at 10 µM. 2,800 tested, 11% active. AID 488961;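 active means ratio signal rise beyond 5 SD above unstimulated control wells' mean, seen in both duplicate runs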;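 further: plate controls were buffer EC0 wells for no effect and acetylcholine ECmax response for full effect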
* = called active by the depositor; i = inactive; nt = no result shown. An excerpt weighted towards active compounds, which were near 2.3% of everything screened.

SMILES | TRPC4 PAM | TRPC4 inh | TRPC6 inh | TRPC6 activator | TRPC4 act | HEK293 MPD ctr-2 | HEK293 MPD ctr 2-2 | TRPC4/MOR mod | TRPC4 ctr inh 2 | TRPC6 block conf | TRPC6 act conf | others
CC(C)N(CC#CCC(O)(c1ccccc1)c1ccccc1)C(C)C | i | i | i | i | i | nt | nt | nt | nt | nt | nt
O=C(NCc1ccccn1)C1(C(F)(F)F)C/C(=C\CCO)CCCO1 (stereo unspecified) | i | i | i | i | i | nt | nt | nt | nt | nt | nt
Cc1cccc(/C=N/NC(=O)c2cccc([N+](=O)[O-])c2)n1 | i | i | i | i | i | nt | nt | nt | nt | nt | nt
CC(C)COc1ccc(C(=O)OC2CC(C)(C)OCC2CN(C)C)cc1 (stereo unspecified) | i | i | i | 14* | i | 300%* | i | 46%* | 42%* | i | 136%*
CCNC(=S)NNC(=O)c1ccc(OC(F)F)cc1 | i | i | i | i | i | nt | nt | nt | nt | nt | nt
CC(=O)CCc1ccc(OCCCCN2CCC(Cc3ccccc3)CC2)cc1 | i | i | -8.4* | i | i | i | i | i | 70%* | 46%* | nt
O=C(CCN1CCOCC1)N1c2ccccc2Sc2ccc(Cl)cc21 | i | i | -5.2* | i | i | i | 75%* | 14%* | i | 50%* | nt
CCN(CC)CCCN(C(=O)c1ccc(Br)cc1)c1nc(-c2ccc(OC)cc2)cs1 | i | i | -6.2* | i | i | i | i | i | 72%* | 53%* | i
CN(C)CCOC1c2ccccc2C=Cc2ccccc21 | i | i | -5.5* | i | i | 124%* | 84%* | 22%* | 42%* | 68%* | nt
CN1CCN(C(CNC(=O)C(=O)Nc2ccc3c(c2)OCO3)c2ccc(F)cc2)CC1 (stereo unspecified) | i | i | -6* | i | i | 100%* | i | 12%* | i | 39%* | i
COc1ccc(Cl)cc1C(=O)NCCCn1ccnc1 | i | i | i | i | i | nt | nt | nt | nt | nt | nt
CCc1c(C)c(C#N)c2nc3ccccc3n2c1NCCN(C)C | i | i | -9.5* | i | i | -85%* | 112%* | -18%* | 76%* | 78%* | i
COc1ccc(C)cc1N=Nc1ccc(O)c2ncccc12 | i | i | -5.1* | i | i | -135%* | i | -34%* | 73%* | i | i
COc1cc([N+](=O)[O-])cc2sc(NC(=O)C3CC3)nc12 | i | i | i | i | i | nt | nt | nt | nt | nt | nt
COc1ccc(N2CCN(c3cc(C)nc4ccc(OC)cc34)CC2)cc1 | i | i | -5.6* | i | i | -228%* | i | -42%* | 65%* | 62%* | i
Cn1c(C(=O)NCCN2CCOCC2)cc2c(=O)n(C)c3ccccc3c21 | i | i | i | i | i | nt | nt | nt | nt | nt | nt
O=C(O)CSc1nnc(-c2ccncc2)n1C1CCCCC1 | i | i | i | i | i | nt | nt | nt | nt | nt | nt
COC(=O)c1sc(-c2ccc(Cl)cc2)cc1NC(=O)c1ccccc1C(=O)O | i | i | i | i | i | nt | nt | nt | nt | nt | nt
CN(C)CCOC1c2ccccc2CCc2ccc3ccccc3c21 (stereo unspecified) | i | i | i | i | i | nt | nt | nt | nt | nt | nt
CN(C)CCOC(=O)/C(=C/c1cn(C)c2ccccc12)NC(=O)c1ccccc1 | i | i | -7.7* | i | i | nt | nt | nt | nt | i | i | TRPC4 spec 2=i;TRPC4 spec=i;HEK293 MPD ctr 2-1=i;HEK293 MPD ctr-1=i
C=CCOc1ccc2c(OC)c3ccoc3nc2c1OC | i | i | -11* | 16* | i | i | i | 18%* | i | 52%* | 86%*
Cc1ccc(Nc2c(-c3ccc(C)o3)nc3ncccn23)cc1 | i | i | i | i | i | nt | nt | nt | nt | nt | nt
Cc1cccn2c(=O)c3cc(C(=O)NCc4ccco4)c(=N)n(C(C)C)c3nc12 | i | i | -8.1* | i | i | nt | nt | nt | nt | i | i | TRPC4 spec 2=i;TRPC4 spec=-31%*;HEK293 MPD ctr 2-1=i;HEK293 MPD ctr-1=-446%*
CC(=O)C(Sc1nn(C)c(=S)s1)C(=O)Nc1ccccc1 (stereo unspecified) | i | i | i | i | i | nt | nt | nt | nt | nt | nt
Cn1c(=O)n(Cc2ccc(F)cc2)c(=O)c2c1nc1n2CCCN1Cc1ccccc1 | i | i | -5.1* | i | i | i | i | i | i | i | i
Cc1ccccc1N1CC(=O)N(c2ccccc2C)CC1=O | i | i | i | i | i | nt | nt | nt | nt | nt | nt
CSc1ccccc1OCc1cc(C(=O)N2CCc3c(Cl)cccc3C2)no1 | i | i | i | i | i | nt | nt | nt | nt | nt | nt
